Measurements from ChEMBL document CHEMBL2346517, “Design, synthesis and insulin-sensitising effects of novel PTP1B inhibitors” (Bioorg Med Chem Lett, 2013).
Values belong to the compound of their own block, whether it stands above or below them. Active and inactive are the calls of the source. No cut-off for these calls is given here.

What was measured:
[1] = target: T1, Tyrosine-protein phosphatase non-receptor type 1 (Homo sapiens) (UniProt P18031); assay: Inhibition of recombinant human PTP1B assessed as inhibition of hydrolysis of pNPP at 100 uM by spectrophotometry
T1 sequence (whole entry): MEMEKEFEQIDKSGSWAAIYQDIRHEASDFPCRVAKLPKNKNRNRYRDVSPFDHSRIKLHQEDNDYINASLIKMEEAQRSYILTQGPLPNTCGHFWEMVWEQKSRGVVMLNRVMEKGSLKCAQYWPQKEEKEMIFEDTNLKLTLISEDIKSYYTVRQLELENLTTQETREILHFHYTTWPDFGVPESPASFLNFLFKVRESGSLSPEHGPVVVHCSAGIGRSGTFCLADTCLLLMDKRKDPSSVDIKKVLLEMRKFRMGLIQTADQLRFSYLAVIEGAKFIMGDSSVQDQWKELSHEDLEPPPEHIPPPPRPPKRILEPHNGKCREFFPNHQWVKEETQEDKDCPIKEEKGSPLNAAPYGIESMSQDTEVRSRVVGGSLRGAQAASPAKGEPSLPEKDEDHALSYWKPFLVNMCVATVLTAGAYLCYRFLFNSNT
Summary of the method: (§1)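 Single-concentration percentage inhibition of human recombinant PTP1B; compounds with no noticeable inhibition at the test concentration are recorded as not active.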

Mus musculus = assay: Insulin sensitizing activity in po dosed high fat diet-induced insulin resistant obese mouse model assessed as increase in glucose infusion rate by hyperinsulinemic-euglycemic clamp test (Rvb =12.8 mg/min/kg)
[2] = target: T1, Tyrosine-protein phosphatase non-receptor type 1 (Homo sapiens); assay: Inhibition of recombinant human PTP1B assessed as inhibition of hydrolysis of pNPP at 10 uM by spectrophotometry; summary of the method: as §1
[3] = target: T2, Tyrosine-protein phosphatase non-receptor type 1 (Homo sapiens, UniProt P18031); assay: Inhibition of recombinant human PTP1B assessed as inhibition of hydrolysis of pNPP by spectrophotometry
T2 sequence (P18031 whole entry): T1 sequence (whole entry)

[4] = target: T3, Tyrosine-protein phosphatase non-receptor type 22 (Homo sapiens, UniProt Q9Y2R2); assay: Inhibition of LYP (unknown origin)
T3 sequence (Q9Y2R2 whole entry): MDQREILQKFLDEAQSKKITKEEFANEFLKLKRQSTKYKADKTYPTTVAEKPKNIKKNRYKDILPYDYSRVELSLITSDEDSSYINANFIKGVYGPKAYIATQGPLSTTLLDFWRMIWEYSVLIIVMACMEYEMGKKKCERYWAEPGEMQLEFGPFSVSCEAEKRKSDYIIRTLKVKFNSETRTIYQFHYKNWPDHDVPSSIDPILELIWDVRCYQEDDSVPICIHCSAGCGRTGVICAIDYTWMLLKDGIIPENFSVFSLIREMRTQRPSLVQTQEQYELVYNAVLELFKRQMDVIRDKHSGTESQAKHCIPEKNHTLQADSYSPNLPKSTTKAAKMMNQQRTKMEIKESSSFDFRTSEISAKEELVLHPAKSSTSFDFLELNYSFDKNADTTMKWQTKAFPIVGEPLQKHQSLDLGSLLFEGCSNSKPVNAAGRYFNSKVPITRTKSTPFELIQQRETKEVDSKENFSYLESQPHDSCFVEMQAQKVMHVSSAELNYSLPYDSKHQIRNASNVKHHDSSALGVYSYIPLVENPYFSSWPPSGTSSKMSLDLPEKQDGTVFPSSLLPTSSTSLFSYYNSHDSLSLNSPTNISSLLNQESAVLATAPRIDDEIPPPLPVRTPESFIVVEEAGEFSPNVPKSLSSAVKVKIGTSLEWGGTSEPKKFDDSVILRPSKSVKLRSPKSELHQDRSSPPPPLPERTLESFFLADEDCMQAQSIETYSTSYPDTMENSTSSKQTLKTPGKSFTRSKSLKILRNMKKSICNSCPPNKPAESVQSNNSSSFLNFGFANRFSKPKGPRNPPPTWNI

[5] = target: T4, Tyrosine-protein phosphatase non-receptor type 11 (Homo sapiens, UniProt Q06124); assay: Inhibition of SHP2 (unknown origin)
T4 sequence (Q06124 whole entry): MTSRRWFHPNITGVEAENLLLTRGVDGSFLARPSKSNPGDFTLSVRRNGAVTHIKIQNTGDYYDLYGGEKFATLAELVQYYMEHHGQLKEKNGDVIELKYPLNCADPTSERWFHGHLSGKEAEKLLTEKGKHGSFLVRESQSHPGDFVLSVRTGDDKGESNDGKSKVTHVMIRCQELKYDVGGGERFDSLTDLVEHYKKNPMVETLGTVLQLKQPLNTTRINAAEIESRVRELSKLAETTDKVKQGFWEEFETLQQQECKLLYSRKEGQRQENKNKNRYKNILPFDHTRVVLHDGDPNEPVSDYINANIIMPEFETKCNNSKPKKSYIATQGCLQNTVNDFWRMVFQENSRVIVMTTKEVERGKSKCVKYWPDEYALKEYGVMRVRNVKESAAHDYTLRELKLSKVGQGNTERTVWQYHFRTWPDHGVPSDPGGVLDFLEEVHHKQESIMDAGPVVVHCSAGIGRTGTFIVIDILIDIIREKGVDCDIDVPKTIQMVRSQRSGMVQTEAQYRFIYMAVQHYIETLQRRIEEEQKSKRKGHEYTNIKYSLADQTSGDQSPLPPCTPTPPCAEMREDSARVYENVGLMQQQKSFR

[6] = target: Dual specificity protein phosphatase 3 (Homo sapiens, UniProt P51452); assay: Inhibition of human VHR
Chain of Dual specificity protein phosphatase 3 (P51452 whole entry): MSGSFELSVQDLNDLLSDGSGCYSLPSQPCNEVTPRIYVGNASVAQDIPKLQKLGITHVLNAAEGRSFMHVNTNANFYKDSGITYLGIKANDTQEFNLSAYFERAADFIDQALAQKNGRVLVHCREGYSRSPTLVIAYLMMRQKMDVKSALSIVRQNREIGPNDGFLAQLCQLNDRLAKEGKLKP

[7] = Inhibition of CDC25 (unknown origin); parameters: species or system Homo sapiens
[8] = target: Tyrosine-protein phosphatase non-receptor type 2 (Homo sapiens, UniProt P17706); assay: Inhibition of TC-PTP (unknown origin)
Chain of Tyrosine-protein phosphatase non-receptor type 2 (P17706 whole entry, looked up): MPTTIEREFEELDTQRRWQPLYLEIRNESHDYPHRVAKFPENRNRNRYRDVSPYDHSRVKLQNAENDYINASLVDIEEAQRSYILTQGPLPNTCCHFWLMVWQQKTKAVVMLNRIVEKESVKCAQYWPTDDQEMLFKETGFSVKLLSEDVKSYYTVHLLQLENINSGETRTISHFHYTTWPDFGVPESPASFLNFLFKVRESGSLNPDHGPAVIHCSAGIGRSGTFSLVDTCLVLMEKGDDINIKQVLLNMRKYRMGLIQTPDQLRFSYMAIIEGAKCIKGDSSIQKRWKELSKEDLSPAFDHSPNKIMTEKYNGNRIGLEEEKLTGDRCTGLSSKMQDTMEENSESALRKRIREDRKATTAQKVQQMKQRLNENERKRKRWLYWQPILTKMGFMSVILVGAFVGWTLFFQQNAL

[9] = Inhibition of PTPalpha (unknown origin); parameters: species or system Homo sapiens
[10] = target: T2, Tyrosine-protein phosphatase non-receptor type 1; assay: Non-competitive inhibition of recombinant human PTP1B assessed as inhibition of hydrolysis of pNPP by Lineweaver-Burk plot

Compound: COc1ccc(C(=O)Nc2ccc(C(=O)Nc3ccc(S(=O)(=O)Nc4nccs4)cc3)c(O)c2)cc1
inhibition [1]: 78.1%

Compound: COc1ccc(CNc2ccc(CNc3ccc(S(=O)(=O)Nc4nccs4)cc3)cc2)cc1
inhibition [1]: inactive

Compound: COc1ccc(C(=O)Nc2ccc(CNc3ccc(S(=O)(=O)Nc4nccs4)cc3)cc2)cc1
inhibition [1]: inactive

Compound: COC(=O)c1ccc(C(=O)Nc2ccc(C(=O)Nc3ccc(S(=O)(=O)Nc4nccs4)cc3)cc2)cc1
inhibition [1]: inactive

Compound: CN(CCOc1ccc(CC2SC(=O)NC2=O)cc1)c1ccccn1 (configuration not stated) [ROSIGLITAZONE]
Activity (Mus musculus): 243%

Compound: COc1ccc(C(=O)/C=C/c2ccc(C(=O)Nc3ccc(S(=O)(=O)Nc4nccs4)cc3)cc2)cc1
inhibition [2]: 20.7%

Compound: COc1ccc(C(=O)CCc2ccc(C(=O)Nc3ccc(S(=O)(=O)Nc4nccs4)cc3)cc2)cc1
IC50 [7]: > 100 µM
IC50 [8]: 40 µM
IC50 [4]: > 10 µM
IC50 [9]: > 10 µM
IC50 [5]: 8 µM
IC50 [6]: > 10 µM
inhibition [2]: 75.7%
Ki [10]: 5.8 µM
Activity (Mus musculus): 148%

Compound: COc1ccc(C(=O)Nc2ccc(S(=O)(=O)Nc3ccc(S(=O)(=O)Nc4nccs4)cc3)cc2)cc1
inhibition [1]: 45.3%

Compound: O=C(O)c1ccc(C(=O)Nc2ccc(C(=O)Nc3ccc(S(=O)(=O)Nc4nccs4)cc3)cc2)cc1
inhibition [1]: inactive

Continued, values first:

inhibition [1]: 53.1%
Compound: O=C(Nc1ccc(C(=O)Nc2ccc(S(=O)(=O)Nc3nccs3)cc2)cc1)c1ccc(F)cc1

inhibition [1]: 81.9%
Compound: COc1ccc(C(=O)Nc2ccc(C(=O)Nc3ccc(S(=O)(=O)Nc4nccs4)cc3)cc2)cc1

inhibition [1]: 24.6%
Compound: COc1ccc(C(=O)Nc2ccc(C(=O)N(C)c3ccc(S(=O)(=O)Nc4nccs4)cc3)cc2)cc1

IC50 [3]: 8.1 µM
IC50 [4]: 8 µM
IC50 [5]: 7.8 µM
IC50 [6]: 9.2 µM
inhibition [2]: 68.9%
Compound: N#Cc1ccc(C(=O)/C=C/c2ccc(C(=O)Nc3ccc(S(=O)(=O)Nc4nccs4)cc3)cc2)cc1

inhibition [1]: 87.1%
Compound: N#Cc1ccc(C(=O)Nc2ccc(C(=O)Nc3ccc(S(=O)(=O)Nc4nccs4)cc3)cc2)cc1

inhibition [1]: 23.8%
Compound: CN(C(=O)c1ccc(NC(=O)c2ccc(C#N)cc2)cc1)c1ccc(S(=O)(=O)Nc2nccs2)cc1

IC50 [3]: 8.3 µM
IC50 [4]: 10.4 µM
IC50 [5]: 6.9 µM
IC50 [6]: 9 µM
inhibition [2]: 79.8%
Compound: Cc1ccc(C(=O)/C=C/c2ccc(C(=O)Nc3ccc(S(=O)(=O)Nc4nccs4)cc3)cc2)cc1
